Where “and” joins values, the source holds several entries; their conditions need not be identical. Identical values can stand only once. Calls of active or inactive are those of the source.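 Rule for the calls: active = compounds that lower cell viability with a fitted AC50 at most ten times their top valid dose; inconclusive = flat fit showing 30 to 70 percent loss, or poor fit; inactive = the rest.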
System: U2OS HRE-luc cells viability, CellTiter-Glo luminescence
Experiment: toxicity in U2OS HRE-luc cells, iron medium, dose response, cytotoxicity control for HIF pathway activator project, iron-supplemented medium, dry powder (AID 504331)
Conditions: not given
In short: (§1)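 Material: U2OS HRE-luciferase reporter cells / Quantity: 6,000 cells per well / Compound: 8 concentrations, 3-fold dilution steps / Incubation: cells plated 24 h before dosing, 24 h compound exposure at 37 °C / Measured by: viability luminescence, CellTiter-Glo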

Q: Which AC50 does the source give for O=C(NC1CCc2ccccc2C1)c1cc(-c2ccccc2)on1 (centres undefined) here?
A: Its AC50 is > 38 µM (inactive).

Q: For Cn1c(-c2ccccc2)cnc1Nc1nc(-c2ccccn2)nnc1-c1ccccc1, which AC50 is on record?
A: Its AC50 is > 38 µM (inactive).

Q: With Oc1ccc(CNC2CCc3ccccc32)c2cccnc12 (centres undefined) as the molecule, how does the AC50 read?
A: The AC50 was 35.7 µM.

Q: For CC1CN(Cc2ccc(O)c3ncccc23)CC(C)O1 (centres undefined), which AC50 is on record?
A: The AC50 was 15.6 µM.

Q: With C[C@@H](Nc1nc(-c2ccccn2)nnc1-c1ccccc1)C1CCCCC1 as the molecule, how does the AC50 read?
A: The AC50 was 32 µM.

Q: Which AC50 does the source give for c1ccc(-c2nnc(-c3ccccn3)nc2NCc2ccccn2)cc1 here?
A: The AC50 was > 38 µM (inactive).

Q: With OCC1CCN(Cc2ccc(O)c3ncccc23)CC1 as the molecule, how does the AC50 read?
A: The AC50 was 2.54 µM.

Q: With COc1ccccc1N1CCN(Cc2ccc(O)c3ncccc23)CC1 as the molecule, how does the AC50 read?
A: The AC50 was 33.2 µM.

Q: Which AC50 does the source give for c1ccc(-c2csc(Nc3nc(-c4ccccn4)nnc3-c3ccccc3)n2)cc1 here?
A: The AC50 was > 38 µM (inactive).

Q: With O=C(c1cc(-c2ccccc2)on1)N1CCN(c2ccncc2)CC1 as the molecule, how does the AC50 read?
A: The AC50 was > 38 µM (inactive).

Q: For Oc1ccc(CN2CCc3ccccc3C2)c2cccnc12, which AC50 is on record?
A: Its AC50 is 23.3 µM and 24.6 µM.

Q: Which AC50 does the source give for c1ccc(-c2nnc(-c3ccccn3)nc2N2CCC(c3ccccc3)C2)cc1 (centres undefined) here?
A: Its AC50 is 13.6 µM.

Q: Which AC50 does the source give for Oc1ccc(CN2CCC3CCCCC3C2)c2cccnc12 (centres undefined) here?
A: The AC50 was 22.5 µM.

Q: With Oc1ccc(CNC2Cc3ccccc3C2)c2cccnc12 as the molecule, how does the AC50 read?
A: Its AC50 is 22.5 µM.

System: not listed separately
Experiment: as above
Conditions: U2OS HRE-luc cells viability, CellTiter-Glo luminescence; at 38 µM (top of the series)
In short: as §1

Q: With O=C(NCCN1CCCCC1)c1cc(-c2ccccc2)on1 as the molecule, how does the activity change, negative = cytotoxicity read?
A: The activity change, negative = cytotoxicity was 14% (inactive).

Q: With Cc1ccccc1CNc1nc(-c2ccccn2)nnc1-c1ccccc1 as the molecule, how does the activity change, negative = cytotoxicity read?
A: The activity change, negative = cytotoxicity was -20% (inactive).

Q: With O=C(c1cc(-c2ccccc2)on1)N1CCC(N2CCOCC2)CC1 as the molecule, how does the activity change, negative = cytotoxicity read?
A: The activity change, negative = cytotoxicity was 5.61% (inactive).

Q: Which activity change, negative = cytotoxicity does the source give for O=C(NC1Cc2ccccc2C1)c1cc(-c2ccccc2)on1 here?
A: Its activity change, negative = cytotoxicity is -12.2% (inactive).

Q: With CC(C)(C)CCNc1nc(-c2ccccn2)nnc1-c1ccccc1 as the molecule, how does the activity change, negative = cytotoxicity read?
A: Its activity change, negative = cytotoxicity is -21.1% (inactive).

Q: For O=C(NCCCN1CCOCC1)c1cc(-c2ccccc2)on1, which activity change, negative = cytotoxicity is on record?
A: The activity change, negative = cytotoxicity was 11% (inactive).

Q: With CN1CCN(C(=O)c2cc(-c3ccccc3)on2)CC1 as the molecule, how does the activity change, negative = cytotoxicity read?
A: The activity change, negative = cytotoxicity was 2.12% (inactive).

Q: With CN1CCN(c2nc(-c3ccccn3)nnc2-c2ccccc2)CC1 as the molecule, how does the activity change, negative = cytotoxicity read?
A: The activity change, negative = cytotoxicity was -22.1% (inactive).

Q: For O=C(NCCN1CCOCC1)c1cc(-c2ccccc2)on1, which activity change, negative = cytotoxicity is on record?
A: Its activity change, negative = cytotoxicity is 12.9% (inactive).

Q: Which activity change, negative = cytotoxicity does the source give for O=C(Nc1cnc2ccccc2c1)c1cc(-c2ccccc2)on1 here?
A: Its activity change, negative = cytotoxicity is -0.953% (inactive).

Q: For O=C(Nc1ncc(-c2ccccc2)o1)c1cc(-c2ccccc2)on1, which activity change, negative = cytotoxicity is on record?
A: Its activity change, negative = cytotoxicity is 1.13% (inactive).

Q: With CC(C)(C)OC(=O)N1CCN(Cc2ccc(O)c3ncccc23)CC1 as the molecule, how does the activity change, negative = cytotoxicity read?
A: Its activity change, negative = cytotoxicity is 8.63% (inactive).

Q: For O=C(Nc1ccc2ccccc2n1)c1cc(-c2ccccc2)on1, which activity change, negative = cytotoxicity is on record?
A: Its activity change, negative = cytotoxicity is 13% (inactive).

Q: With O=C(NCc1ccccc1)c1cc(-c2ccccc2)on1 as the molecule, how does the activity change, negative = cytotoxicity read?
A: Its activity change, negative = cytotoxicity is 6.28% (inactive).

Q: With O=C(Nc1nc(-c2ccccc2)cs1)c1cc(-c2ccccc2)on1 as the molecule, how does the activity change, negative = cytotoxicity read?
A: The activity change, negative = cytotoxicity was 8.59% (inactive).

Q: With c1ccc(-c2nnc(-c3ccccn3)nc2NCCCN2CCOCC2)cc1 as the molecule, how does the activity change, negative = cytotoxicity read?
A: The activity change, negative = cytotoxicity was 9.59% (inactive).

Q: For C=CCNc1nc(-c2ccccn2)nnc1-c1ccccc1, which activity change, negative = cytotoxicity is on record?
A: The activity change, negative = cytotoxicity was 6.06% (inactive).

Q: Which activity change, negative = cytotoxicity does the source give for CCCCNC(=O)c1cc(-c2ccccc2)on1 here?
A: The activity change, negative = cytotoxicity was 5.24% (inactive).

Q: For O=C(NCCCn1ccnc1)c1cc(-c2ccccc2)on1, which activity change, negative = cytotoxicity is on record?
A: Its activity change, negative = cytotoxicity is -7.58% (inactive).

Q: For O=C(NCCCO)c1cc(-c2ccccc2)on1, which activity change, negative = cytotoxicity is on record?
A: The activity change, negative = cytotoxicity was -4.34% (inactive).

Q: Which activity change, negative = cytotoxicity does the source give for Cc1cccc(CNC(=O)c2cc(-c3ccccc3)on2)c1 here?
A: Its activity change, negative = cytotoxicity is -4.42% (inactive).

Q: With O=C(NCCCCO)c1cc(-c2ccccc2)on1 as the molecule, how does the activity change, negative = cytotoxicity read?
A: The activity change, negative = cytotoxicity was 1.09% (inactive).

Q: Which activity change, negative = cytotoxicity does the source give for O=C(Nc1nc2ccccc2s1)c1cc(-c2ccccc2)on1 here?
A: The activity change, negative = cytotoxicity was 11.3% (inactive).

Q: Which activity change, negative = cytotoxicity does the source give for c1ccc(-c2nnc(Nc3nc(-c4ccccn4)nnc3-c3ccccc3)s2)cc1 here?
A: Its activity change, negative = cytotoxicity is 5.32% (inactive).

Q: Which activity change, negative = cytotoxicity does the source give for O=C(c1cc(-c2ccccc2)on1)N1CCC(CO)CC1 here?
A: Its activity change, negative = cytotoxicity is 7.47% (inactive).

Q: For CN(C)CCNC(=O)c1cc(-c2ccccc2)on1, which activity change, negative = cytotoxicity is on record?
A: Its activity change, negative = cytotoxicity is 11% (inactive).

Q: With Oc1ccc(CN2CCC(Cc3ccccc3)CC2)c2cccnc12 as the molecule, how does the activity change, negative = cytotoxicity read?
A: Its activity change, negative = cytotoxicity is -1.73% (inactive).

Q: For O=C(NCC1CCCCC1)c1cc(-c2ccccc2)on1, which activity change, negative = cytotoxicity is on record?
A: The activity change, negative = cytotoxicity was -8.74% (inactive).

Q: For CN(C)c1nc(-c2ccccn2)nnc1-c1ccccc1, which activity change, negative = cytotoxicity is on record?
A: Its activity change, negative = cytotoxicity is 13.9% (inactive).

Q: With OCCCNc1nc(-c2ccccn2)nnc1-c1ccccc1 as the molecule, how does the activity change, negative = cytotoxicity read?
A: Its activity change, negative = cytotoxicity is 12.8% (inactive).

Q: Which activity change, negative = cytotoxicity does the source give for O=C(Nc1ncc2ccccc2n1)c1cc(-c2ccccc2)on1 here?
A: The activity change, negative = cytotoxicity was -12.2% (inactive).

Q: For Cn1c(NC(=O)c2cc(-c3ccccc3)on2)nc2ccccc21, which activity change, negative = cytotoxicity is on record?
A: Its activity change, negative = cytotoxicity is 15.8% (inactive).

Q: Which activity change, negative = cytotoxicity does the source give for O=C(Nc1cn2ccccc2n1)c1cc(-c2ccccc2)on1 here?
A: The activity change, negative = cytotoxicity was 15.5% (inactive).

Q: With c1ccc(-c2nnc(-c3ccccn3)nc2NCCN2CCOCC2)cc1 as the molecule, how does the activity change, negative = cytotoxicity read?
A: The activity change, negative = cytotoxicity was -5.86% (inactive).

Q: Which activity change, negative = cytotoxicity does the source give for O=C(c1cc(-c2ccccc2)on1)N1CCC(N2CCCC2)CC1 here?
A: Its activity change, negative = cytotoxicity is -1.03% (inactive).

Q: For c1ccc(-c2nnc(-c3ccccn3)nc2NCC2CCOCC2)cc1, which activity change, negative = cytotoxicity is on record?
A: Its activity change, negative = cytotoxicity is 5.99% (inactive).

Q: Which activity change, negative = cytotoxicity does the source give for O=C(NCC1CC1)c1cc(-c2ccccc2)on1 here?
A: The activity change, negative = cytotoxicity was 20.9% (inactive).

Q: For Cc1cccc(NC(=O)c2cc(-c3ccccc3)on2)n1, which activity change, negative = cytotoxicity is on record?
A: The activity change, negative = cytotoxicity was -3.67% (inactive).

Q: With Cc1ccc(NC(=O)c2cc(-c3ccccc3)on2)cn1 as the molecule, how does the activity change, negative = cytotoxicity read?
A: The activity change, negative = cytotoxicity was -4.1% (inactive).

Q: Which activity change, negative = cytotoxicity does the source give for O=C(c1cc(-c2ccccc2)on1)N1CCc2cccnc21 here?
A: Its activity change, negative = cytotoxicity is -7.82% (inactive).

Q: Which activity change, negative = cytotoxicity does the source give for c1ccc(-c2nnc(-c3ccccn3)nc2N2CCN(c3ccncc3)CC2)cc1 here?
A: The activity change, negative = cytotoxicity was 7.73% (inactive).

Q: With CC(C)(C)CCNC(=O)c1cc(-c2ccccc2)on1 as the molecule, how does the activity change, negative = cytotoxicity read?
A: Its activity change, negative = cytotoxicity is -4% (inactive).

Q: With Cn1c(-c2ccccc2)cnc1NC(=O)c1cc(-c2ccccc2)on1 as the molecule, how does the activity change, negative = cytotoxicity read?
A: Its activity change, negative = cytotoxicity is -7.51% (inactive).

Q: With c1ccc(-c2nnc(-c3ccccn3)nc2NCCc2ccccn2)cc1 as the molecule, how does the activity change, negative = cytotoxicity read?
A: Its activity change, negative = cytotoxicity is -1.62% (inactive).

Q: For c1ccc(-c2cccc(CNc3nc(-c4ccccn4)nnc3-c3ccccc3)c2)cc1, which activity change, negative = cytotoxicity is on record?
A: Its activity change, negative = cytotoxicity is -2.48% (inactive).

Q: Which activity change, negative = cytotoxicity does the source give for Cc1ccccc1CNC(=O)c1cc(-c2ccccc2)on1 here?
A: The activity change, negative = cytotoxicity was 4.84% (inactive).

Q: For Cc1ccc(CNC(=O)c2cc(-c3ccccc3)on2)cc1, which activity change, negative = cytotoxicity is on record?
A: Its activity change, negative = cytotoxicity is -12.1% (inactive).

Q: For c1ccc(CNc2nc(-c3ccccn3)nnc2-c2ccccc2)cc1, which activity change, negative = cytotoxicity is on record?
A: The activity change, negative = cytotoxicity was 0.83% (inactive).

Q: Which activity change, negative = cytotoxicity does the source give for Cc1cccc(CNc2nc(-c3ccccn3)nnc2-c2ccccc2)c1 here?
A: The activity change, negative = cytotoxicity was -8.02% (inactive).

Q: For c1ccc(-c2nnc(-c3ccccn3)nc2NCc2cccnc2)cc1, which activity change, negative = cytotoxicity is on record?
A: Its activity change, negative = cytotoxicity is 17% (inactive).

Q: For O=C(Nc1nnc(-c2ccccc2)s1)c1cc(-c2ccccc2)on1, which activity change, negative = cytotoxicity is on record?
A: The activity change, negative = cytotoxicity was 13.2% (inactive).

Q: Which activity change, negative = cytotoxicity does the source give for c1ccc(-c2nnc(-c3ccccn3)nc2NCC2CC2)cc1 here?
A: The activity change, negative = cytotoxicity was 4.24% (inactive).

Q: With c1ccc(-c2nnc(-c3ccccn3)nc2N2CCC(C3CCCCC3)C2)cc1 (centres undefined) as the molecule, how does the activity change, negative = cytotoxicity read?
A: The activity change, negative = cytotoxicity was 0.423% (inactive).

Q: With c1ccc(-c2nnc(-c3ccccn3)nc2N2CCC(N3CCOCC3)CC2)cc1 as the molecule, how does the activity change, negative = cytotoxicity read?
A: The activity change, negative = cytotoxicity was 5.36% (inactive).

Q: Which activity change, negative = cytotoxicity does the source give for N#CC1(c2ccccc2)CCN(Cc2ccc(O)c3ncccc23)CC1 here?
A: The activity change, negative = cytotoxicity was 10.7% (inactive).

— PubChem BioAssay AID504331 (Broad Institute, 2011)
